INS-1E GSIS act: GLuc luminescence reporter in INS-1E cells, primary screen for activators of glucose-dependent secretion of insulin. INS-1E GLuc reporter insulin secretion, 2-3 h. activation, % at 16.6 µM. 0.61% of 370,000 active. AID 743287, 2014;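 active means lowest replicate activation of at least 40%, so every replicate reaches that level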;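 further: 0% = median of neutral control wells and 100% = median of IBMX positive control wells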
PAX8 reporter: inhibitors of PAX8-driven TPO luciferase reporter, primary screen, RMG-I cells, single concentration. AID 652154, 2013. SteadyGlo, 24 h. inhibition, % at 12.6 µM. 1.2% of 360,000 active;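 active means mean replicate inhibition at least 60% with every replicate also reaching 60%; inconclusive means only one of the two criteria is met; inactive means mean below 60% and not all replicates reaching 60%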;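 further: luciferase light reporting Pax8 driven TPO promoter activity; plate controls were median of neutral control wells for no effect and mitoxantrone controls for full effect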
EWS-Fli block: EWS/Fli-driven NR0B1 reporter inhibitors, primary screen, A673 cells, NR0B1 luciferase, luminescence, MLPCN library. 0.67% of 350,000 active. AID 651661, 2012. viability-normalised. inhibition, % at 12.6 µM;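 active means mean inhibition of at least 50% after viability correction, with every replicate also passing that limit; inconclusive means mean reaches 50% but only one of two replicates passes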;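 further: firefly luciferase signal divided by Alamar Blue viability fluorescence both relative to DMSO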
Xi reactivation: activators of inactive X chromosome reactivation, primary screen, imaging, XiGFP fibroblasts, GFP high-content imaging, set 2; XiGFP mouse fibroblasts, % GFP-positive cells imaging, 3 d; cells co-treated with 5-aza-dC sensitizer; scaled so ellipticine positive control = 100%; activation, % at 7.58 µM; 0.055% of 360,000 active; AID 743238, 2013;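 active means mean normalized replicate activation at least 10% and every replicate at or above 10%; inconclusive means only one of the two criteria met; inactive means mean below 10% and not all replicates reach 10%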;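 further: 0% = median of on-plate neutral control wells and 100% = ellipticine 6 µM median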
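System: SV40-immortalized XiGFP fibroblast cells, line 68-5-11 / Incubation: 3-day compound exposure, then 15 min fixation at room temperature / Compound: single concentration per compound, delivered by pin transfer / Buffer or medium: DMEM plus 5-aza-dC sensitizer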
PGC1a acetyl inh: inhibitors of PGC1a acetylation signal, primary screen, cell-based, U2OS, AlphaScreen, inhibitor mode | AlphaScreen anti-acetyl-lysine; with virally co-expressed GCN5 acetyltransferase | inhibition, % at 15.6 µM | 0.17% of 350,000 active;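 active means every replicate shows inhibition of at least 40%; inconclusive means mean inhibition at least 40% but some replicate below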;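 further: 0% = neutral control wells and 100% = positive control wells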
AF4-AF9 inh: inhibitors of AF4 peptide binding to AF9, primary screen, biochemical, AlphaScreen, biotin-AF4 peptide, FLAG-AF9, single point | Protein AF-9 (Homo sapiens), P42568 | inhibition, % at 10 µM | 0.47% of 350,000 active;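 active means every replicate reaching a set inhibition limit, whatever the replicate mean, cut at about 25% in these data; inconclusive means mean inhibition reaches that limit but some replicates miss it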;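 further: 0% = plate neutral control median and 100% = total signal loss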
Target sequence (P42568 whole entry, looked up): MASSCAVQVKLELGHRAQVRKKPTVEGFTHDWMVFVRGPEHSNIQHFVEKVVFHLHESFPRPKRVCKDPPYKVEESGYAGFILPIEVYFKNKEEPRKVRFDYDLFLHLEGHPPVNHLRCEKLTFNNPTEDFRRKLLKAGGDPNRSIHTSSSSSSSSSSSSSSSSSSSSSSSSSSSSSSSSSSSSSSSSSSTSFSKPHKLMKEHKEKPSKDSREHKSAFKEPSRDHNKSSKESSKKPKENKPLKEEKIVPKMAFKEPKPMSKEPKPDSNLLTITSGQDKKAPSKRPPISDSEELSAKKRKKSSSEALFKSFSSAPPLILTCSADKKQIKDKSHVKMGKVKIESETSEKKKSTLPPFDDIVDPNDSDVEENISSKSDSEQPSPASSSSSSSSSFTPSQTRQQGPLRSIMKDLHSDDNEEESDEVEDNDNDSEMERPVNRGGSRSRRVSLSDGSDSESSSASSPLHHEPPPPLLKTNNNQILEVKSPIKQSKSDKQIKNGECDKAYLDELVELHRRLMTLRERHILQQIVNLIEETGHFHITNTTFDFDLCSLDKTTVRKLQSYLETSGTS
* marks the source's active call; other numbers are inactive results; ? = inconclusive; . = no result given. Sampled rows, rich in hits. Any-hit rate of the full collection: about 2.1%.

SMILES | INS-1E GSIS act | PAX8 reporter | EWS-Fli block | Xi reactivation | PGC1a acetyl inh | AF4-AF9 inh
Cc1ccc(S(=O)(=O)Nc2ccc3c(c2)C(=O)N([C@H](C)CO)C[C@@H](C)[C@H](CN(C)S(=O)(=O)c2c(C)noc2C)OCCCC[C@H](C)O3)cc1 | -15 | 19 | 13 | 0 | 25 | -1
COc1ccc(CN(C)C[C@@H]2Oc3ccc(NC(=O)Nc4ccc(C(F)(F)F)cc4)cc3C(=O)N([C@@H](C)CO)C[C@H]2C)cc1 | 21 | . | 4 | 1 | -2 | 2
FC(F)Oc1ccc(-c2c[n+]3c(n2-c2ccccc2)CCCCC3)cc1 | -2 | 7 | 18 | 0 | 4 | 1
CCCN(C)C[C@@H]1OCCCC[C@@H](C)Oc2ccc(NS(=O)(=O)c3ccc(C)cc3)cc2C(=O)N([C@H](C)CO)C[C@H]1C | -8 | 21 | . | 0 | . | .
O=C(CCCC(=O)OCC(Cl)=C(Cl)Cl)Nc1cccc(F)c1 | . | -10 | . | . | 0 | .
CCOC(=O)CN(Cc1sccc1C)C(=O)Nc1ccc(OC)cc1OC | 42* | . | . | . | . | .
O=C(CC1SC(=Nc2cccc3ccccc23)N(Cc2ccccn2)C1=O)Nc1ccccc1Br (centres undefined) | -2 | 96* | 5 | 0 | . | 3
NCC[C@H](O)C(=O)N[C@@H]1C[C@H](N)[C@@H](O[C@H]2O[C@H](CN)[C@@H](O)[C@H](O)[C@H]2O)[C@H](O)[C@H]1O[C@H]1O[C@H](CO)[C@@H](O)[C@H](N)[C@H]1O | . | 0 | -9 | 0 | 1 | 62*
COc1ccc(C)c2sc(N(CCN(C)C)C(=O)/C=C/c3cccs3)nc12 | 9 | 27 | . | 0 | 15 | 10
C=CCn1c(C)csc1=Nc1ccc(C(C)=O)cc1 | 6 | -87 | -65 | 0 | -1 | 4
CO[C@H]1CN(C)C(=O)c2cc(NC(=O)C3CCCCC3)ccc2OC[C@@H](C)N(C)C[C@H]1C | 32 | -4 | -3 | 0 | . | -2
Cc1nc(C(=O)Nc2ccccc2)sc1C1(C)CC(c2cccnc2)=NO1 (centres undefined) | -13 | -46 | -101 | 0 | -1 | 2
CC(=O)c1ccc(NC(=O)c2cnn3ccccc23)cc1 | 5 | 34 | 69* | 0 | . | -11
CCCc1nc([N+](=O)[O-])c(S(=O)(=O)c2ccccc2)n1CC(C)C | 13 | 86* | -24 | 0 | . | 0
CCOC(=O)Cc1csc(NC(=O)/C=C/c2ccc(Br)o2)n1 | 33 | -3 | 10 | 0 | -5 | 33*
O=C(C1CC1)N1C[C@@H]2[C@H](c3ccccc31)[C@@H](CO)N2C(=O)c1ccccc1F | 18 | . | . | 0 | . | .
COc1ccccc1N(CC(=O)NCC1CCCO1)C(=O)CNS(=O)(=O)c1ccc(C)cc1 (centres undefined) | 12 | . | . | . | 11 | .
O=C(C[C@H]1CC[C@H](NC(=O)Nc2cc(F)ccc2F)[C@H](CO)O1)NCc1ccncn1 | -1 | -10 | -4 | 0 | -5 | -3
N#C/C(=C\c1ccccc1[N+](=O)[O-])C(=O)NCc1ccccc1 | -15 | 3 | -5 | 0 | . | 3
C[C@@H]1CCCCO[C@@H](CN(C)S(=O)(=O)c2ccc(Cl)cc2)[C@@H](C)CN([C@@H](C)CO)C(=O)c2cc(NS(=O)(=O)c3ccccc3)ccc2O1 | -2 | 23 | . | 0 | 5 | -3
COc1ccc(C#Cc2ccc3c(c2)O[C@H](CN(C)C(=O)CN2CCOCC2)[C@@H](C)CN([C@@H](C)CO)S3(=O)=O)cc1 | 12 | 22 | 8 | 0 | 1 | 4
COc1ccccc1S(=O)(=O)N[C@H]1CC[C@@H](CC(=O)N2CCOCC2)O[C@H]1CO | -1 | -5 | 4 | 0 | 6 | 1
C[C@@H]1CN([C@H](C)CO)C(=O)Cc2cc(NC(=O)NC3CCCCC3)ccc2O[C@@H]1CN(C)CC1CCCCC1 | -6 | ? | -6 | 0 | -9 | 3
CCCc1cc2c(OC)ccc(O)c2c(=O)n1C | 53* | -5 | -9 | 0 | . | -5
C[C@H](CO)N1C[C@H](C)[C@@H](CN(C)S(=O)(=O)c2cn(C)cn2)Oc2ccc(NC(=O)Cc3cn(C)c4ccccc34)cc2C1=O | 8 | . | 8 | -1 | 2 | -11
SMILES | INS-1E GSIS act | PAX8 reporter | EWS-Fli block | Xi reactivation | PGC1a acetyl inh | AF4-AF9 inh
CSCC(=O)N1CCCC(CO)(Cc2ccccc2C)C1 (centres undefined) | 5 | 17 | 2 | 0 | 109* | -1
CCCCC(=O)NC(c1ccc(OC)cc1)c1ccc2cccnc2c1O (centres undefined) | -11 | 71* | 11 | 0 | . | 21
O=C(C[C@H]1C=C[C@H](NC(=O)c2ccc3c(c2)OCO3)[C@H](CO)O1)NCc1ccc(F)cc1 | 6 | . | . | 1 | 8 | -5
COC(=O)[C@]12C[C@H](CC(=O)NCCc3ccccc3OC)C(=O)N(CCC3=CCCCC3)C1=C[C@H](C(C)(C)C)O[C@@H]2C | 41* | 19 | 9 | 0 | . | -8
CC(C)NC(=O)Nc1cccc2c1O[C@H](CN(C)C(=O)OC(C)(C)C)[C@H](C)CN(C)C2=O | 5 | . | . | 0 | . | .
O=[N+]([O-])c1c(Nc2ccccc2O)cc(Cl)c2nonc12 | -1 | 91* | 66* | 1 | 27 | 15
C[C@@H]1CCCCO[C@H](CN(C)Cc2ccc(C(F)(F)F)cc2)[C@@H](C)CN([C@@H](C)CO)C(=O)c2cc(NS(=O)(=O)c3ccc(F)cc3)ccc2O1 | -14 | 103* | 31 | 1 | 6 | 0
CC(=O)c1cc2c(cc1NC(=O)c1cc(C)nn1-c1ccccc1)OCO2 | . | 10 | 48 | 0 | -3 | 34*
CC(=O)Nc1ccc2c(c1)CC(=O)N(C)C[C@H](C)[C@H](CN(C)C)O2 | 5 | . | . | 0 | . | .
CN(CCCC1CCCC1)C(=O)CCc1nnc(-c2ccccc2)o1 | -20 | -194 | -179 | 0 | 3 | 48*
CO[C@@H]1CN(C)C(=O)c2cc(NC(C)=O)ccc2OC[C@@H](C)N(C(=O)CC2CC2)C[C@@H]1C | 0 | . | -1 | 1 | 6 | 0
O=C1c2cccc3c([N+](=O)[O-])ccc(c23)C(=O)N1Cc1cccnc1 | 7 | 34 | 38 | 20* | 18 | 1
Cc1ccc(S(=O)(=O)Nc2ccc3c(c2)C(=O)N([C@@H](C)CO)C[C@H](C)[C@@H](CN(C)C(=O)Nc2cccc4ccccc24)OCCCC[C@@H](C)O3)cc1 | -2 | 81* | 19 | 0 | -19 | 3
O=Nc1c(O)c2ccccc2c2ccccc12 | -22 | 20 | 35 | 2 | 45* | 9
Cc1ccc2c(c1)c1c3n2CCN(CC(N)=O)C3CCC1 (centres undefined) | -7 | 97* | 5 | 0 | . | -35
O=C(NCCN1CCCCC1)[C@H]1[C@H](CO)[C@H]2Cn3c(cccc3=O)[C@@H]1N2C(=O)C1CCCCC1 | 9 | . | 0 | 0 | . | 4
O=C(Nc1cccc(-c2ccc(N3CCCCC3)nn2)c1)C(F)(F)F | 14 | 95* | . | 0 | 4 | -8
C[C@H]1CN([C@@H](C)CO)C(=O)c2cc(C3=CCCC3)cnc2O[C@@H]1CN(C)S(=O)(=O)c1cn(C)cn1 | 8 | 4 | -18 | 0 | 9 | -4
CCCCCCn1c(N(CC)CC)nc2c1c(=O)[nH]c(=O)n2C | 62* | . | . | . | . | .

Compound activity (PubChem BioAssay)
